TRPC4 block: inhibitors of mouse TRPC4 channel, primary screen, Fluo4 calcium, HEK293 TRPC4beta/mu-opioid cells; DAMGO-evoked Fluo4 calcium flux; hits give low values; Short transient receptor potential channel 4 (Mus musculus), Q9QUQ5; AID 2247, 2010; 300,000 tested, 0.39% active; B-score at 10 µM;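 active = B-score over 3 SD under the library average, no early fluorescence shift, positive overall ratio signal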
Target sequence (Q9QUQ5 whole entry, looked up): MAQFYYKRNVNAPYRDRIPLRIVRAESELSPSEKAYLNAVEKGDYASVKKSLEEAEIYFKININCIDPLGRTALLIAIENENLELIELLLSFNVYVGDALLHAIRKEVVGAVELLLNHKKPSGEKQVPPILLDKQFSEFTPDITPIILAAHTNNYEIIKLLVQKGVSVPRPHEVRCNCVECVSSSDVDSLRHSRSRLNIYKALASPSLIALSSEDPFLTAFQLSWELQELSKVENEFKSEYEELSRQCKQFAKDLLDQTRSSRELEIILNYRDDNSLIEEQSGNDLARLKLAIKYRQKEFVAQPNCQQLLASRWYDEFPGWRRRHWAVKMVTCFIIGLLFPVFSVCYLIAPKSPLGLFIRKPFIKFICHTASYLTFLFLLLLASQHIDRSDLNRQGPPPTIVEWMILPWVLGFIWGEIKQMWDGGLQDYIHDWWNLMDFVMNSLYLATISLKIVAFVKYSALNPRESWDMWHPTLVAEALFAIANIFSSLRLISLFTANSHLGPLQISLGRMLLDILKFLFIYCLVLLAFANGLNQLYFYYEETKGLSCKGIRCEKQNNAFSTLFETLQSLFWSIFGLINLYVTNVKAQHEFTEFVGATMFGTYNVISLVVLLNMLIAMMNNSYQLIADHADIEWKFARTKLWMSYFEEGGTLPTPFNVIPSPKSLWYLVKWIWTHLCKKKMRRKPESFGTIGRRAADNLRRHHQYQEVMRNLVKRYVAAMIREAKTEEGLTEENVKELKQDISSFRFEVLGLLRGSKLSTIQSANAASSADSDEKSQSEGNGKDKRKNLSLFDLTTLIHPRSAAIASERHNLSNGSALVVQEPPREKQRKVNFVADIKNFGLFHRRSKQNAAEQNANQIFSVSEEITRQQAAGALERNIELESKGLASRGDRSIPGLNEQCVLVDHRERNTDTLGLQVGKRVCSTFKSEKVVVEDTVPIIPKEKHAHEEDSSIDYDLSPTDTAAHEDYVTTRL
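Material: HEK293 cells with stable TRPC4beta plus mu-opioid receptor expression / Probe or stimulus: DAMGO in two steps, submaximal then maximal / Compound: single concentration per test compound / Technique: kinetic Fluo4 fluorescence imaging of calcium influx / Read-out: per-well B score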
TRPC6 inhibitor: mouse TRPC6 channel inhibitors, primary screen, cell-based, HEK293, membrane potential dye; B-score at 10 µM; AID 2553, 2010; 310,000 tested, 1.1% active; Short transient receptor potential channel 6 (Mus musculus), Q61143; ACh-evoked depolarization; hits give low values;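 active = B-score under library mean minus 3 SD, initial fluorescence not abnormally high, positive integrated signal ratio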;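 note: B-score derived from integrated fluorescence ratio over the kinetic read; more negative B-score means stronger inhibition of depolarization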
TRPC6 act: mouse TRPC6 channel activators, primary screen, cell-based, HEK293, membrane potential dye | 310,000 tested, 0.13% active | AID 2550, 2010 | HEK293-TRPC6 membrane potential dye fluorescence; hits give high values | Short transient receptor potential channel 6 (Mus musculus), Q61143 | B-score at 10 µM;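 active = B-score of the integrated fluorescence ratio above library mean plus 3 SD, and starting fluorescence ratio within library mean plus 5 SD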;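 note: higher score means more depolarization so channel activation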
TRPC4 agonist: activators of mouse TRPC4 channel, primary screen, Fluo4 calcium, HEK293 TRPC4beta/mu-opioid cells; AID 2237, 2010; B-score at 10 µM; 310,000 tested, 0.49% active; Fluo4 calcium fluorescence; hits give high values;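 active = B-score above 5 SD of library B-scores, and initial fluorescence ratio not above library mean plus 5 SD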;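 note: positive B-score marks a calcium rise read as TRPC4 activation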
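Assay system: HEK293 stable line with TRPC4beta plus mu-opioid receptor. Times: dye 45 min RT, read 110 s. Measured by: kinetic Fluo4 calcium fluorescence. Measure: B score of integrated ratio. Controls: assay buffer as low control, maximal DAMGO as high control.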
TRPC4 PAM: positive allosteric modulators of TRPC4, primary screen, cell-based, mouse TRPC4beta, HEK293 mu-opioid, Fluo-4 calcium. Short transient receptor potential channel 4 (Mus musculus), Q9QUQ5. DAMGO EC20, Fluo-4 Ca2+ flux; hits give high values. B-score at 10 µM. 310,000 tested, 0.42% active. AID 2227, 2009;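 active = B-score of calcium response area above 5 SD of library B-scores, with initial fluorescence ratio within 5 SD of library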;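 note: B-score of integrated fluorescence ratio over time as area under calcium response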
TRPC4 spec 2: second selectivity test of TRPC6 inhibitors: effect on mouse TRPC4; shares compounds with TRPC6 inhibitor; HEK293 TRPC4/MOR, membrane potential dye fluorescence; channel activated by saturating DAMGO dose; inhibition, % at 10 µM; 920 tested, 42% active;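 active = compounds whose fluorescence signal differed from control wells by over 3 SD, either direction, in both duplicate plates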
TRPC4 spec: mouse TRPC4 modulation by TRPC6 hits, confirmation, selectivity assay for TRPC6 inhibitor project, cell-based, HEK293 TRPC4/mu-opioid, membrane potential dye | shares compounds with TRPC6 inhibitor | membrane potential fluorescence | activity change, negative = inhibition, % at 10 µM | 920 tested, 61% active;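 active = rise or fall in signal beyond 3 SD of buffer-only wells in both replicate plates, either sign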;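 note: integrated kinetic ratio of fluorescence range over baseline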
HEK293 MPD ctr 2-1: nonspecific membrane potential effects, parental HEK293, confirmation, counter-screen for TRPC6 inhibitor project, cell-based, second counter screen | shares compounds with TRPC6 inhibitor | parental HEK293 membrane potential dye fluorescence; maximal acetylcholine challenge after compound addition | signal change vs control, % at 10 µM | 920 tested, 31% active;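 active = membrane potential signal moving either way by over 3 SD of the maximum-effect control, in both duplicate plates, meaning non-specific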
HEK293 MPD ctr-1: membrane potential modulation in parental HEK293, confirmation, counter-screen for TRPC6 inhibitor project, cell-based. shares compounds with TRPC6 inhibitor. parental HEK293 membrane potential dye fluorescence. membrane potential signal change, % at 10 µM. 920 tested, 60% active. AID 2780, 2010;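 active = membrane potential signal shifting up or down by more than 3 SD of buffer-only wells, on both duplicate plates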
HEK293 MPD ctr-2: parental HEK293 membrane potential modulation, confirmation, counter-screen for TRPC6 modulator project, cell-based. shares compounds with TRPC6 inhibitor. membrane potential dye fluorescence. membrane potential signal change, % at 10 µM. 2,400 tested, 51% active;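 active = membrane potential signal moves up or down beyond 5 SD from buffer-only wells, on both duplicate plates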
HEK293 MPD ctr 2-2: second check of TRPC6 modulator effects in parental HEK293 cells; membrane potential dye fluorescence; after compound, maximal acetylcholine stimulation; inhibition, % at 10 µM; 2,400 tested, 14% active; shares compounds with TRPC6 inhibitor;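 active = membrane potential signal drops by more than 5 SD from the mean control signal, in both duplicate plates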;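 note: plate controls were acetylcholine ECmax control wells for no effect and buffer only wells for full effect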
TRPC4 ctr mod: TRPC4 modulation by TRPC6 hit compounds, confirmation, selectivity assay for TRPC6 modulator project, cell-based, HEK293 TRPC4/mu-opioid, membrane potential dye, mouse. membrane potential fluorescence. 2,400 tested, 69% active. percent change from control (negative = decrease, positive = increase), % at 10 µM. shares compounds with TRPC6 inhibitor;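 active = membrane potential signal moved up or down beyond 5 SD of buffer control wells, in both duplicate plates, actives on both sides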;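 note: plate controls were assay buffer wells for no effect and DAMGO maximal-effect wells for full effect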
TRPC4/MOR inh 2: mouse TRPC4 off-target activity of TRPC6 modulators, second screen; shares compounds with TRPC6 inhibitor; HEK293 TRPC4/mu-opioid, membrane potential dye fluorescence; stimulated with maximal-effect DAMGO; inhibition, % at 10 µM; 2,400 tested, 55% active;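 active = drop in membrane potential signal beyond 5 SD of the control wells in both duplicate plates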;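 note: TRPC4 counter screen for TRPC6 hits run under conditions tuned for TRPC6 not TRPC4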
TRPC6 inh conf: mouse TRPC6 channel inhibitors, confirmation, HEK293 cells, membrane potential dye, duplicate; inhibition, % at 10 µM; ACh-evoked depolarization; shares compounds with TRPC6 inhibitor; 3,300 tested, 43% active;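 active = fluorescence ratio falls more than 5 SD below the full-stimulation control mean, in both duplicate runs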;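 note: integrated fluorescence ratio of peak minus minimum over baseline after agonist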
TRPC6 act confirm: mouse TRPC6 channel activators, confirmation, HEK293 cells, membrane potential dye, duplicate | shares compounds with TRPC6 inhibitor | HEK293-TRPC6 membrane potential dye fluorescence, FDSS | activation, % at 10 µM | 2,800 tested, 11% active | AID 488961, 2010;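 active = ratio signal rise beyond 5 SD above unstimulated control wells' mean, seen in both duplicate runs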;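 note: plate controls were buffer EC0 wells for no effect and acetylcholine ECmax response for full effect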
* marks the source's active call; other numbers are inactive results. A selection: hits, their analogues and other compounds. The true share with any hit is near 2.3%.

Results for Cc1ccc(Cn2cnc3ccccc32)cc1C ?
TRPC4 block: inactive; TRPC6 inhibitor: inactive; TRPC6 act: inactive; TRPC4 agonist: inactive; TRPC4 PAM: inactive

Results for O=C(/C=C/c1ccc(N2CCC(c3ccccc3)=N2)cc1)c1ccccc1 ?
TRPC4 block: inactive; TRPC6 inhibitor: inactive; TRPC6 act: 15*; TRPC4 agonist: inactive; TRPC4 PAM: inactive; HEK293 MPD ctr-2: 350%*; HEK293 MPD ctr 2-2: inactive; TRPC4 ctr mod: 80%*; TRPC4/MOR inh 2: inactive; TRPC6 inh conf: inactive; TRPC6 act confirm: 46%*

Results for CC1CCCCN1S(=O)(=O)c1csc(C(N)=O)c1 (stereo not given) ?
TRPC4 block: inactive; TRPC6 inhibitor: inactive; TRPC6 act: inactive; TRPC4 agonist: inactive; TRPC4 PAM: inactive

How did [O-]/[N+](=C/c1cccnc1)c1ccc(Br)cc1 do in these assays?
TRPC4 block: inactive; TRPC6 inhibitor: -6*; TRPC6 act: inactive; TRPC4 agonist: inactive; TRPC4 PAM: inactive; HEK293 MPD ctr-2: inactive; HEK293 MPD ctr 2-2: inactive; TRPC4 ctr mod: inactive; TRPC4/MOR inh 2: inactive; TRPC6 inh conf: inactive; TRPC6 act confirm: inactive

How did CC(=O)c1c(C)nc2ccccc2c1N do in these assays?
TRPC4 block: inactive; TRPC6 inhibitor: -5.2*; TRPC6 act: inactive; TRPC4 agonist: inactive; TRPC4 PAM: inactive; HEK293 MPD ctr-2: -195%*; HEK293 MPD ctr 2-2: inactive; TRPC4 ctr mod: -32%*; TRPC4/MOR inh 2: inactive; TRPC6 inh conf: inactive; TRPC6 act confirm: inactive

How did COc1ccc(OC)c(-c2csc(NC(=O)CSc3nnnn3C)n2)c1 do in these assays?
TRPC4 block: inactive; TRPC6 inhibitor: inactive; TRPC6 act: inactive; TRPC4 agonist: inactive; TRPC4 PAM: inactive

What do the screens show for `Cc1ccc(Cn2c(=N)n(CC(O)c3ccco3)c3ccccc32)cc1` (stereo not given)?
TRPC4 block: -8*; TRPC6 inhibitor: -5.6*; TRPC6 act: inactive; TRPC4 agonist: inactive; TRPC4 PAM: inactive; HEK293 MPD ctr-2: 178%*; HEK293 MPD ctr 2-2: inactive; TRPC4 ctr mod: 33%*; TRPC4/MOR inh 2: 88%*; TRPC6 inh conf: 54%*

How did CCCOc1ncnc2c1[nH]c1ccccc12 do in these assays?
TRPC4 block: inactive; TRPC6 inhibitor: inactive; TRPC6 act: inactive; TRPC4 agonist: inactive; TRPC4 PAM: inactive

How did COc1ccc(-n2c(-c3ccccc3)cc3c2CCCC3=O)cc1 do in these assays?
TRPC4 block: inactive; TRPC6 inhibitor: inactive; TRPC6 act: inactive; TRPC4 agonist: inactive; TRPC4 PAM: inactive

How did CCOc1ccc(Nc2cc(C)nc3c(C)cccc23)cc1 do in these assays?
TRPC4 block: inactive; TRPC6 inhibitor: -5.5*; TRPC6 act: inactive; TRPC4 agonist: inactive; TRPC4 PAM: inactive; HEK293 MPD ctr-2: -86%*; HEK293 MPD ctr 2-2: inactive; TRPC4 ctr mod: -22%*; TRPC4/MOR inh 2: 52%*; TRPC6 inh conf: 43%*; TRPC6 act confirm: inactive

How did CC(O)CNCCNCc1c(OCc2ccccc2)ccc2ccccc12 (stereo not given) do in these assays?
TRPC4 block: inactive; TRPC6 inhibitor: -7.9*; TRPC6 act: inactive; TRPC4 agonist: inactive; TRPC4 PAM: inactive; TRPC4 spec 2: 28%*; TRPC4 spec: -9.5%*; HEK293 MPD ctr 2-1: inactive; HEK293 MPD ctr-1: inactive; TRPC6 inh conf: 66%*; TRPC6 act confirm: inactive

Results for Cc1c(Cl)c([N+](=O)[O-])nn1CCCC(=O)Nc1c(C)n(C)n(-c2ccccc2)c1=O ?
TRPC4 block: inactive; TRPC6 inhibitor: -6.5*; TRPC6 act: inactive; TRPC4 agonist: inactive; TRPC4 PAM: inactive; HEK293 MPD ctr-2: inactive; HEK293 MPD ctr 2-2: inactive; TRPC4 ctr mod: inactive; TRPC4/MOR inh 2: inactive; TRPC6 inh conf: inactive; TRPC6 act confirm: inactive

What do the screens show for `COc1ccccc1C(=O)N/C(=C\c1cn(S(=O)(=O)N(C)C)c2ccccc12)C(=O)N1CCCCC1`?
TRPC4 block: inactive; TRPC6 inhibitor: inactive; TRPC6 act: inactive; TRPC4 agonist: inactive; TRPC4 PAM: inactive

Screening results as filed in PubChem.
